Data set [1] is described as follows: folding enthalpy; higher = less favourable; fluorescence melt of hairpins on a sequencing array, two-state fit. The following applies: sodium 0.088 M. In a few lines:
(§1)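 Melting temperature and folding enthalpy were derived from bootstrapped two-state fits. The fitted temperatures were raised by 9.35 °C to agree with UV melts, and four replicates were combined by inverse variance. The underlying data were Cy3 fluorescence images of library hairpins, with annealed Cy3 and quencher oligos, on a sequenced MiSeq flow cell in 50 mM Na-HEPES pH 8.0, 25 mM NaCl, taken in 2.5 °C steps up to 60 °C, normalised to pre-quench Cy3 and to control constructs.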

Data set [2] is described as follows: melting temperature; fluorescence melt of hairpins on a sequencing array, two-state fit, raised by 9.35 °C to match UV melts. The following applies: sodium 0.088 M. The method in brief:
as §1

Turning to GTAAAGGAAACTTTAC ((((((....)))))), the folding enthalpy in data set [1] was -32.6 kcal/mol. For the same sequence, in data set [2], the Tm came out at 40.6 °C.
In the case of GTAAAGGGAAACCTTTAC (((((((....))))))), in data set [1], the folding enthalpy is -41 kcal/mol. Besides, the Tm in data set [2] is 51.3 °C.
On to GTAACAGAAATGTTAC ((((((....)))))), for which the folding enthalpy in data set [1] is -32.8 kcal/mol. Besides, the Tm in data set [2] worked out at 45.7 °C.
In the same order, the values of GTAACAGGAAACTGTTAC (((((((....))))))) are -43.6 kcal/mol and 55.4 °C.
With GTAACCCGAAAGGGGTAC (((.(((....))).))), in data set [1], the folding enthalpy was -30.9 kcal/mol. Moreover, the Tm in data set [2] is 57.6 °C.
Regarding GTAACCGAAAGGTAATAC ((((((....)))..))), the folding enthalpy in data set [1] was -11.9 kcal/mol. Further, the Tm in data set [2] was 23.8 °C.
GTAACCGAAAGGTACTAC ((((((....)))..))): the folding enthalpy in data set [1] is -16.9 kcal/mol. In addition, the Tm in data set [2] was 40.8 °C.
For the sequence GTAACCGAAAGGTATAC ((((((....))).))), the folding enthalpy in data set [1] is -14.9 kcal/mol. For the same sequence, the Tm in data set [2] amounted to 35.2 °C.
GTAACCGAAAGGTGTTAC ((((((....)))..))): the folding enthalpy in data set [1] is -12.6 kcal/mol. Further, the Tm in data set [2] is 35 °C.
For GTAACCGGAAACGATTAC ((((.((....)).)))), the folding enthalpy in data set [1] is -25.3 kcal/mol. For the same sequence, the Tm in data set [2] is 36.4 °C.
The corresponding values for GTAACGCGAAAGCGTAC (((.(((....)))))) are -10.6 kcal/mol and 49 °C.
For the sequence GTAACGGCGAAAGCCTAC (((..(((....)))))), the folding enthalpy in data set [1] is -9.07 kcal/mol. The Tm in data set [2] was found to be 20.7 °C.
In the same order, the values of GTAACTCGAAAGAGCTAC (((.(((....))).))) are -29.2 kcal/mol and 41.9 °C.
The corresponding values for GTAACTGGAAACAGTCAC ((.((((....)))).)) are -17 kcal/mol and 34.8 °C.
Turning to GTAAGAGGAAACCCTTAC (((((.(....).))))), the folding enthalpy in data set [1] was -19.6 kcal/mol. The Tm in data set [2] came to 31.4 °C.
Turning to GTAAGCGAAAGCTCGTAC ((((((....)))..))), the folding enthalpy in data set [1] was -8.1 kcal/mol. For the same sequence, the Tm in data set [2] stood at 24.2 °C.
In the same order, the values of GTAAGCGAAAGCTCTAC ((((((....))).))) are -11.9 kcal/mol and 32.2 °C.
The corresponding values for GTAAGCGAAAGCTGTTAC ((((((....)))..))) are -9.91 kcal/mol and 32.6 °C.
For GTAAGCGAAAGCTTAC ((((((....)))))), in data set [1], the folding enthalpy was -27.9 kcal/mol. Moreover, the Tm in data set [2] was determined as 67.2 °C.
In the same order, the values of GTAAGCGAAAGCTTATAC ((((((....)))..))) are -12.2 kcal/mol and 39.1 °C.
The corresponding values for GTAAGGAAACTTAC (((((....))))) are -14.3 kcal/mol and 37.9 °C.
As for GTAAGGGGAAACCCTTAC (((((((....))))))), in data set [1], the folding enthalpy was -42.4 kcal/mol. Moreover, in data set [2], the Tm worked out at 54.8 °C.
In the same order, the values of GTAAGTGGAAACACCTAC (((.(((....))).))) are -16.8 kcal/mol and 29.2 °C.
Take GTAATACGAAAGTAGTAC (((.(((....))).))): in data set [1], the folding enthalpy is -34.5 kcal/mol. In addition, the Tm in data set [2] was determined as 42.5 °C.
On to GTAATAGAAATATTAC ((((((....)))))), for which, in data set [1], the folding enthalpy is -16.6 kcal/mol. Also, the Tm in data set [2] is 32 °C.
As for GTAATAGGAAACTATTAC (((((((....))))))), the folding enthalpy in data set [1] was -37.2 kcal/mol. In addition, in data set [2], the Tm came out at 45.5 °C.
For the sequence GTAATCCGAAAGGATAC (((.(((....)))))), in data set [1], the folding enthalpy was -14.6 kcal/mol. The Tm in data set [2] amounted to 39.8 °C.
As for GTAATCGAAAGATGGTAC ((((((....)))..))), in data set [1], the folding enthalpy was -12.8 kcal/mol. Moreover, in data set [2], the Tm amounted to 25 °C.
Turning to GTAATCGAAAGATTTAC ((((((....))).))), the folding enthalpy in data set [1] is -14.7 kcal/mol. In data set [2], the Tm was found to be 33.3 °C.
In the same order, the values of GTAATGGGAAACCATTAC (((((((....))))))) are -45.5 kcal/mol and 53.4 °C.
For GTAATTGGAAACAATTGC (.(((((....))))).), the folding enthalpy in data set [1] was -26.5 kcal/mol. Further, the Tm in data set [2] is 39.2 °C.
Consider GTACAAACGAAAGTTTAC (((..(((....)))))), for which, in data set [1], the folding enthalpy is -8.86 kcal/mol. The Tm in data set [2] was determined as 22.1 °C.
Take GTACAACCGAAAGGTTAC (((..(((....)))))): the folding enthalpy in data set [1] is -10.7 kcal/mol. For the same sequence, the Tm in data set [2] came out at 29.8 °C.
In the same order, the values of GTACAAGGAAACTTGTGC (.(((((....))))).) are -22.3 kcal/mol and 45.4 °C.
On to GTACACCGAAAGGTTAC (((.(((....)))))), for which the folding enthalpy in data set [1] was -20.5 kcal/mol. The Tm in data set [2] stood at 39.9 °C.
Regarding GTACACCGAAAGGTTTAC (((.(((....))).))), in data set [1], the folding enthalpy is -30.6 kcal/mol. In addition, in data set [2], the Tm was 42 °C.

Values taken from the array DNA melting data of Ke et al. (doi:10.1101/2024.01.08.574731).
